Data taken from ChEMBL document CHEMBL1125326, “Potent gonadotropin releasing hormone antagonists with low histamine-releasing activity” (J Med Chem, 1992).
≈ marks a conversion by molar mass, not a printed value. Non-standard residues stand in square brackets, D forms with d. Residues, ends and D or L forms follow the SMILES beside them. d(hArg(Et2)) = CCN=C(NCC)NCCCC[C@@H](N)C(=O)O; dPhe(4-Cl) = N[C@H](Cc1ccc(Cl)cc1)C(=O)O; dPhe(4-F) = N[C@H](Cc1ccc(F)cc1)C(=O)O; d2Nal = N[C@H](Cc1ccc2ccccc2c1)C(=O)O

Columns and labels:
[1] = species on record: Rattus norvegicus; assay: Evaluated for the release of histamine in rats (based on 10 animals per dose group); assay type: functional, organism-based
[2] = system: Rattus norvegicus; assay: Evaluated for the anti-ovulatory activity (rats were injected subcutaneously at noon on proestrus); assay type: functional
In short: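 Female rats with at least two consecutive normal 4-day cycles, confirmed by vaginal lavage cytology, were dosed once s.c. at noon on proestrus in 50% propylene glycol/0.9% saline. On the morning of expected estrus, the oviducts were examined for ovulated eggs, which were counted. The effective dose came from % females ovulating plotted against log dose, usually with ≥3 dose groups (10 rats per group total).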

Structure (SMILES) | EC50 [1] [µg/mL] | ED50 [2] [µg]
CCCC/N=C(\N)NCCCC[C@H](NC(=O)[C@H](CC(C)C)NC(=O)[C@@H](CCCCN/C(N)=N/CCCC)NC(=O)[C@H](Cc1ccc(O)cc1)NC(=O)[C@H](CO)NC(=O)[C@@H](Cc1cccnc1)NC(=O)[C@@H](Cc1ccc(Cl)cc1)NC(=O)[C@@H](Cc1ccc2ccccc2c1)NC(C)=O)C(=O)N1CCC[C@H]1C(=O)N[C@H](C)C(N)=O | 0.64 (≈ 0.408 µM) | ~0.9
CC(=O)N[C@H](Cc1ccc2ccccc2c1)C(=O)N[C@H](Cc1ccc(Cl)cc1)C(=O)N[C@H](Cc1cccnc1)C(=O)N[C@@H](CO)C(=O)N[C@@H](CCCN=C(N)N)C(=O)N[C@H](CCC(=O)N[C@@H](C)C(=O)N[C@@H](C)C(=O)O)C(=O)N[C@@H](CC(C)C)C(=O)N[C@@H](CCCN=C(N)N)C(=O)N1CCC[C@H]1C(=O)N[C@H](C)C(N)=O | 1.6 (≈ 1.04 µM) | <1.5
CC/N=C(\NCC)NCCCC[C@@H](NC(=O)[C@H](Cc1ccc(O)cc1)NC(=O)[C@H](CO)NC(=O)[C@@H](Cc1cccnc1)NC(=O)[C@@H](Cc1ccc(Cl)cc1)NC(=O)[C@@H](Cc1ccc2ccccc2c1)NC(C)=O)C(=O)N[C@@H](Cc1ccccc1)C(=O)N[C@@H](CCCN=C(N)N)C(=O)N1CCC[C@H]1C(=O)N[C@H](C)C(N)=O | < 0.01 | 0.5
CC(=O)N[C@H](Cc1ccc2ccccc2c1)C(=O)N[C@H](Cc1ccc(Cl)cc1)C(=O)N[C@H](Cc1c[nH]c2ccccc12)C(=O)N[C@@H](CO)C(=O)N[C@@H](CCCN=C(N)N)C(=O)N[C@H](Cc1c[nH]c2ccccc12)C(=O)N[C@@H](CC(C)C)C(=O)N[C@@H](CCCCNC1=NCCCN1)C(=O)N1CCC[C@H]1C(=O)N[C@H](C)C(N)=O | 0.81 (≈ 0.524 µM) | >2
CCNC(=NCCCC[C@@H](NC(=O)[C@H](Cc1ccc(O)cc1)NC(=O)[C@H](CO)NC(=O)[C@@H](Cc1c[nH]c2ccccc12)NC(=O)[C@@H](Cc1ccc(Cl)cc1)NC(=O)[C@@H](Cc1ccc2ccccc2c1)NC(C)=O)C(=O)N[C@@H](CC(C)C)C(=O)N[C@@H](CCCN=C(N)N)C(=O)N1CCC[C@H]1C(=O)N[C@H](C)C(N)=O)NCC (Ac-[d2Nal][dPhe(4-Cl)][dW]SY[d(hArg(Et2))]LRP[dA]-NH2) | 0.18 (≈ 0.117 µM) | ~0.6
CCCC/N=C(\N)NCCCC[C@H](NC(=O)[C@H](CC(C)C)NC(=O)[C@@H](Cc1c[nH]c2ccccc12)NC(=O)[C@H](Cc1ccc(O)cc1)NC(=O)[C@H](CO)NC(=O)[C@@H](Cc1c[nH]c2ccccc12)NC(=O)[C@@H](Cc1ccc(Cl)cc1)NC(=O)[C@@H](Cc1ccc2ccccc2c1)NC(C)=O)C(=O)N1CCC[C@H]1C(=O)N[C@H](C)C(N)=O | 1.6 (≈ 1.02 µM) | ~1.3
CC(=O)N[C@H](Cc1ccc2ccccc2c1)C(=O)N[C@H](Cc1ccc(F)cc1)C(=O)N[C@H](Cc1c[nH]c2ccccc12)C(=O)N[C@@H](CO)C(=O)N[C@@H](Cc1ccc(O)cc1)C(=O)N[C@H](CCCN=C(N)N)C(=O)N[C@@H](CC(C)C)C(=O)N[C@@H](CCCN=C(N)N)C(=O)N1CCC[C@H]1C(=O)NCC(N)=O (Ac-[d2Nal][dPhe(4-F)][dW]SY[dR]LRPG-NH2) | 0.51 (≈ 0.355 µM) | 2.4
CCCC/N=C(\N)NCCCC[C@H](NC(=O)[C@H](CC(C)C)NC(=O)[C@@H](Cc1cccnc1)NC(=O)[C@H](Cc1ccc(O)cc1)NC(=O)[C@H](CO)NC(=O)[C@@H](Cc1cccnc1)NC(=O)[C@@H](Cc1ccc(Cl)cc1)NC(=O)[C@@H](Cc1ccc2ccccc2c1)NC(C)=O)C(=O)N1CCC[C@H]1C(=O)N[C@H](C)C(N)=O | 15.7 (≈ 10.5 µM) | 1.2
CC(=O)N[C@H](Cc1ccc2ccccc2c1)C(=O)N[C@H](Cc1ccc(Cl)cc1)C(=O)N[C@H](Cc1cccnc1)C(=O)N[C@@H](CO)C(=O)N[C@@H](CCCCN=C(NCC(F)(F)F)NCC(F)(F)F)C(=O)N[C@H](Cc1ccc(O)cc1)C(=O)N[C@@H](CC(C)C)C(=O)N[C@@H](CCCCN=C(NCC(F)(F)F)NCC(F)(F)F)C(=O)N1CCC[C@H]1C(=O)N[C@H](C)C(N)=O | 53 (≈ 29.7 µM) | 1.15
CC/N=C(\NCC)NCCCC[C@H](NC(=O)[C@H](CC(C)C)NC(=O)[C@@H](Cc1c[nH]c2ccccc12)NC(=O)[C@H](Cc1ccc(O)cc1)NC(=O)[C@H](CO)NC(=O)[C@@H](Cc1c[nH]c2ccccc12)NC(=O)[C@@H](Cc1ccc(Cl)cc1)NC(=O)[C@@H](Cc1ccc2ccccc2c1)NC(C)=O)C(=O)N1CCC[C@H]1C(=O)N[C@H](C)C(N)=O | 16 (≈ 10.2 µM) | ~0.9
CC/N=C(\NCC)NCCCC[C@H](NC(=O)[C@H](CC(C)C)NC(=O)[C@@H](Cc1cccnc1)NC(=O)[C@H](Cc1ccc(O)cc1)NC(=O)[C@H](CO)NC(=O)[C@@H](Cc1cccnc1)NC(=O)[C@@H](Cc1ccc(Cl)cc1)NC(=O)[C@@H](Cc1ccc2ccccc2c1)NC(C)=O)C(=O)N1CCC[C@H]1C(=O)N[C@H](C)C(N)=O | 196 (≈ 131 µM) | 0.6
CC(=O)N[C@H](Cc1ccc2ccccc2c1)C(=O)N[C@H](Cc1ccc(Cl)cc1)C(=O)N[C@H](Cc1cccnc1)C(=O)N[C@@H](CO)C(=O)N[C@@H](CCCN=C(N)N)C(=O)N[C@H](Cc1cccnc1)C(=O)N[C@@H](CC(C)C)C(=O)N[C@@H](CCCCN=C(NCC(F)(F)F)NCC(F)(F)F)C(=O)N1CCC[C@H]1C(=O)N[C@H](C)C(N)=O | 0.95 (≈ 0.596 µM) | 0.595
CCCC/N=C(/N)NCCCC[C@@H](NC(=O)[C@H](Cc1ccc(O)cc1)NC(=O)[C@H](CO)NC(=O)[C@@H](Cc1cccnc1)NC(=O)[C@@H](Cc1ccc(F)cc1)NC(=O)[C@@H](Cc1ccc2ccccc2c1)NC(C)=O)C(=O)N[C@@H](CC(C)C)C(=O)N[C@@H](CCCCN=C(NCC(F)(F)F)NCC(F)(F)F)C(=O)N1CCC[C@H]1C(=O)N[C@H](C)C(N)=O | 59 (≈ 35.5 µM) | 1

Now from value to compound, other results behind:

EC50 [1] [µg/mL] | Structure (SMILES) | ED50 [2] [µg]
1.33 (≈ 0.865 µM) | CC(=O)N[C@H](Cc1ccc2ccccc2c1)C(=O)N[C@H](Cc1ccc(Cl)cc1)C(=O)N[C@H](Cc1cccnc1)C(=O)N[C@@H](CO)C(=O)N[C@@H](Cc1ccc(O)cc1)C(=O)N[C@H](CCCCNC1=NCCCN1)C(=O)N[C@@H](CC(C)C)C(=O)N[C@@H](CCCCNC1=NCCCN1)C(=O)N1CCC[C@H]1C(=O)N[C@H](C)C(N)=O | ~0.6
20 (≈ 13.5 µM) | CC(=O)N[C@H](Cc1ccc2ccccc2c1)C(=O)N[C@H](Cc1ccc(Cl)cc1)C(=O)N[C@H](Cc1cccnc1)C(=O)N[C@@H](CO)C(=O)N[C@@H](Cc1ccc(O)cc1)C(=O)N[C@H](Cc1cccnc1)C(=O)N[C@@H](CC(C)C)C(=O)N[C@@H](CCCCNC1=NCCCN1)C(=O)N1CCC[C@H]1C(=O)N[C@H](C)C(N)=O | 0.68
0.41 (≈ 0.267 µM) | CC(=O)N[C@H](Cc1ccc2ccccc2c1)C(=O)N[C@H](Cc1ccc(Cl)cc1)C(=O)N[C@H](Cc1c[nH]c2ccccc12)C(=O)N[C@@H](CO)C(=O)N[C@@H](Cc1ccc(O)cc1)C(=O)N[C@H](CCCCNC1=NCCCN1)C(=O)N[C@@H](CC(C)C)C(=O)N[C@@H](CCCCN=C(N)N)C(=O)N1CCC[C@H]1C(=O)N[C@H](C)C(N)=O | 0.56
23.6 (≈ 15.9 µM) | CC/N=C(\NCC)NCCCC[C@H](NC(=O)[C@H](CC(C)C)NC(=O)[C@@H](Cc1cccnc1)NC(=O)[C@H](CCCN=C(N)N)NC(=O)[C@H](CO)NC(=O)[C@@H](Cc1cccnc1)NC(=O)[C@@H](Cc1ccc(Cl)cc1)NC(=O)[C@@H](Cc1ccc2ccccc2c1)NC(C)=O)C(=O)N1CCC[C@H]1C(=O)N[C@H](C)C(N)=O | 0.425
1.5 (≈ 1.02 µM) | CC(=O)N[C@H](Cc1ccc2ccccc2c1)C(=O)N[C@H](Cc1ccc(Cl)cc1)C(=O)N[C@H](Cc1cccnc1)C(=O)N[C@@H](CO)C(=O)N[C@@H](CCCN=C(N)N)C(=O)N[C@H](Cc1cccnc1)C(=O)N[C@@H](CC(C)C)C(=O)N[C@@H](CCCCNC1=NCCCN1)C(=O)N1CCC[C@H]1C(=O)N[C@H](C)C(N)=O | 0.295
6.2 (≈ 4.27 µM) | CC(=O)N[C@H](Cc1ccc2ccccc2c1)C(=O)N[C@H](Cc1ccc(F)cc1)C(=O)N[C@H](Cc1cccnc1)C(=O)N[C@@H](CO)C(=O)N[C@@H](CCCN=C(N)N)C(=O)N[C@H](Cc1cccnc1)C(=O)N[C@@H](CC(C)C)C(=O)N[C@@H](CCCCNC1=NCCCN1)C(=O)N1CCC[C@H]1C(=O)N[C@H](C)C(N)=O | 0.5
